Source: ChEMBL document CHEMBL3861994, “1,2,3-Triazole-based inhibitors of Porphyromonas gingivalis adherence to oral streptococci and biofilm formation” (Bioorg Med Chem, 2016)

Experiments:
[1] = (§1) Inhibition of Porphyromonas gingivalis ATCC 33277 MFA interaction with Streptococcus gordonii DL1(1) antigen 1/2 assessed as inhibition of 5(6)-carboxyfluorescein N-hydroxysuccinimide ester-labeled Porphyromonas gingivalis ATCC 33277 cell adhesion to hexidium iodide-labeled Streptococcus gordonii DL1(1) by measuring inhibition of biofilm formation preincubated with Porphyromonas gingivalis ATCC 33277 for 30 mins followed by addition to Streptococcus gordonii DL1(1) culture measured after 22 hrs by laser scanning confocal microscopy; assay type: cell-based
In short: (§2)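 Hexidium iodide-labelled S. gordonii (OD600 0.8 in PBS, pH 7.2) was bound to coverslips for 24 h, anaerobic, 37 °C. Carboxyfluorescein-labelled P. gingivalis (OD600 0.4) was preincubated 30 min at room temperature with compound (0–60 μM final, from 1000X DMSO stock), added, then incubated 22 h anaerobically. After fixation, confocal z-stacks (488/552 nm) were taken. IC50 is 50% reduction of the green/red fluorescence ratio; triplicates, three independent experiments.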

[2] = Cytotoxicity against gingival epithelial cells (unknown origin); assay type: toxicity, cell-based; conditions: epithelial cell
[3] = test system: Streptococcus gordonii; test: Growth inhibition of Streptococcus gordonii at 60 uM measured after 24 hrs; conditions: read-out: GI
[4] = test system: Porphyromonas gingivalis; test: Growth inhibition of Porphyromonas gingivalis at 60 uM measured after 24 hrs
[5] = test system: Streptococcus gordonii; test: Growth inhibition of Streptococcus gordonii at 20 uM measured after 24 hrs; conditions: read-out: GI
[6] = test system: Porphyromonas gingivalis; test: Growth inhibition of Porphyromonas gingivalis at 20 uM measured after 24 hrs
[7] = test system: Streptococcus gordonii; test: Growth inhibition of Streptococcus gordonii at 40 uM measured after 24 hrs; conditions: read-out: GI
[8] = test system: Porphyromonas gingivalis; test: Growth inhibition of Porphyromonas gingivalis at 40 uM measured after 24 hrs
[9] = test system: ATCC 33277; test: as §1; assay type: cell-based; in short: as §2
[10] = test system: Streptococcus gordonii; test: Growth inhibition of Streptococcus gordonii at 5 uM measured after 24 hrs; conditions: read-out: GI
[11] = test system: Porphyromonas gingivalis; test: Growth inhibition of Porphyromonas gingivalis at 5 uM measured after 24 hrs

SMILES | IC50 [1] [µM] | Activity [2] | also measured
CCCCCc1ccc(-c2cn(-c3cccc(-c4nc(-c5ccc(OC)cc5)c(-c5ccc(OC)cc5)o4)c3)nn2)cc1 | > 60 | Toxic | 
COc1ccccc1-c1cn(-c2ccc(-c3nc(-c4ccc(F)cc4)c(-c4ccc(F)cc4)o3)cc2)nn1 | 7.7 | Toxic | inhibition at 20 µM [5]: -7.8%; growth inhibition (GI) [6]: -0.5%
FC(F)(F)c1ccccc1-c1cn(Cc2nc(-c3ccccc3)c(-c3ccccc3)o2)nn1 | > 60 | Toxic | 
CC(C)CCNc1nc(NCCC(C)C)nc(-c2cn(Cc3nc(-c4ccccc4)c(-c4ccccc4)o3)nn2)n1 | 36.9 | Toxic | inhibition at 60 µM [3]: 6.8%; growth inhibition (GI) [4]: 72.8%
COc1ccc2cc(-c3cn(Cc4nc(-c5ccc(F)cc5)c(-c5ccc(F)cc5)o4)nn3)ccc2c1 | 29.3 | Toxic | inhibition at 60 µM [3]: 0.2%; growth inhibition (GI) [4]: -3.3%
Fc1ccc(-c2nc(Cn3cc(-c4ccccc4C(F)(F)F)nn3)oc2-c2ccc(F)cc2)cc1 | > 60 | Toxic | 
COc1ccccc1-c1cn(Cc2nc(-c3ccc(Cl)cc3)c(-c3ccc(Cl)cc3)o2)nn1 | 56.8 | Toxic | inhibition at 60 µM [3]: 6.6%; growth inhibition (GI) [4]: -19.6%
COc1ccc2cc(-c3cn(Cc4nc(-c5ccc(Cl)cc5)c(-c5ccc(Cl)cc5)o4)nn3)ccc2c1 | 5.3 | Toxic | inhibition at 60 µM [3]: -3.8%; growth inhibition (GI) [4]: 0.3%
FC(F)(F)c1ccccc1-c1cn(-c2ccc(-c3nc(-c4ccc(Cl)cc4)c(-c4ccc(Cl)cc4)o3)cc2)nn1 | 25.1 | Toxic | 
Fc1cccc(-c2cn(Cc3nc(-c4ccc(Cl)cc4)c(-c4ccc(Cl)cc4)o3)nn2)c1 | > 60 | Toxic | 
COc1ccc2cc(-c3cn(Cc4nc(-c5ccccc5)c(-c5ccccc5)o4)nn3)ccc2c1 | > 60 | Toxic | 
c1ccc(Oc2ccc(-c3cn(Cc4nc(-c5ccccc5)c(-c5ccccc5)o4)nn3)cc2)cc1 | > 60 | Toxic | 
COc1ccc(-c2nc(-c3cccc(-n4cc(-c5ccc(F)cc5)nn4)c3)oc2-c2ccc(OC)cc2)cc1 | 53 | Toxic | inhibition at 40 µM [7]: -22.1%; growth inhibition (GI) [8]: -14.6%
FC(F)(F)c1cc(-c2cn(Cc3nc(-c4ccccc4)c(-c4ccccc4)o3)nn2)cc(C(F)(F)F)c1 | > 60 | Toxic | 
Fc1cccc(-c2cn(Cc3nc(-c4ccc(Br)cc4)c(-c4ccc(Br)cc4)o3)nn2)c1 | > 60 | Toxic | 
COc1ccc(-c2nc(-c3cccc(-n4cc(-c5ccccc5OC)nn4)c3)oc2-c2ccc(OC)cc2)cc1 | 15.4 | Toxic | inhibition at 40 µM [7]: 0.8%; growth inhibition (GI) [8]: -6.2%

SMILES | IC50 [1] [µM] | Activity [2] | also measured
Fc1ccc(-c2nc(Cn3cc(-c4cccc(F)c4)nn3)oc2-c2ccc(F)cc2)cc1 | > 60 | Toxic | 
Fc1ccc(-c2nc(-c3ccc(-n4cc(-c5cccnc5)nn4)cc3)oc2-c2ccc(F)cc2)cc1 | 25.6 | Toxic | 
FC(F)(F)c1ccccc1-c1cn(Cc2nc(-c3ccc(Cl)cc3)c(-c3ccc(Cl)cc3)o2)nn1 | 56.7 | Toxic | 
Fc1cccc(-c2cn(Cc3nc(-c4ccccc4)c(-c4ccccc4)o3)nn2)c1 | > 60 | Toxic | 
COc1ccc2cc(-c3cn(Cc4nc(-c5ccc(Br)cc5)c(-c5ccc(Br)cc5)o4)nn3)ccc2c1 | 33.4 | Toxic | inhibition at 60 µM [3]: -8.6%; growth inhibition (GI) [4]: -9.9%
COc1ccc(-c2nc(-c3cccc(-n4cc(-c5cc(C(F)(F)F)cc(C(F)(F)F)c5)nn4)c3)oc2-c2ccc(OC)cc2)cc1 | 47.4 | Toxic | 
COc1ccccc1-c1cn(-c2cccc(-c3nc(-c4ccc(Br)cc4)c(-c4ccc(Br)cc4)o3)c2)nn1 | 15 | Toxic | inhibition [9]: Dose-dependent effect; inhibition at 40 µM [7]: 10.5%; growth inhibition (GI) [8]: 4.3%
COc1ccc(-c2nc(-c3cccc(-n4cc(-c5cccnc5)nn4)c3)oc2-c2ccc(OC)cc2)cc1 | 57.7 | Toxic | 
COc1ccc(-c2nc(-c3cccc(-n4cc(-c5ccc(Oc6ccccc6)cc5)nn4)c3)oc2-c2ccc(OC)cc2)cc1 | > 60 | Toxic | 
FC(F)(F)c1ccccc1-c1cn(-c2cccc(-c3nc(-c4ccc(Br)cc4)c(-c4ccc(Br)cc4)o3)c2)nn1 | 15.2 | Toxic | inhibition at 40 µM [7]: 2%; growth inhibition (GI) [8]: -0.6%
COc1ccccc1-c1cn(-c2ccc(-c3nc(-c4ccc(Cl)cc4)c(-c4ccc(Cl)cc4)o3)cc2)nn1 | 37.3 | Toxic | 
COc1ccccc1-c1cn(Cc2nc(-c3ccccc3)c(-c3ccccc3)o2)nn1 | > 60 | Toxic | 
COc1ccccc1-c1cn(Cc2nc(-c3ccc(Br)cc3)c(-c3ccc(Br)cc3)o2)nn1 | 43 | Toxic | inhibition at 60 µM [3]: 11.1%; growth inhibition (GI) [4]: -12.4%
Fc1ccc(-c2nc(-c3ccc(-n4cc(-c5ccccc5C(F)(F)F)nn4)cc3)oc2-c2ccc(F)cc2)cc1 | 12.8 | Toxic | inhibition at 40 µM [7]: -11%; growth inhibition (GI) [8]: 0.1%
Brc1ccc(-c2nc(Cn3cc(-c4cccnc4)nn3)oc2-c2ccc(Br)cc2)cc1 | 50.9 | Toxic | 
COc1ccccc1-c1cn(Cc2nc(-c3ccc(F)cc3)c(-c3ccc(F)cc3)o2)nn1 | > 60 | Toxic | 

Second part, led by results:

IC50 [1] [µM] | SMILES | Activity [2] | also measured
15.7 | Fc1cccc(-c2cn(-c3ccc(-c4nc(-c5ccc(Cl)cc5)c(-c5ccc(Cl)cc5)o4)cc3)nn2)c1 | Toxic | 
35.5 | CCCCCc1ccc(-c2cn(Cc3nc(-c4ccccc4)c(-c4ccccc4)o3)nn2)cc1 | Toxic | inhibition at 60 µM [3]: 6.6%; growth inhibition (GI) [4]: -14.5%
59.8 | Fc1ccc(-c2nc(Cn3cc(-c4cccnc4)nn3)oc2-c2ccc(F)cc2)cc1 | Toxic | 
> 60 | c1ccc(-c2nc(Cn3cc(-c4cccnc4)nn3)oc2-c2ccccc2)cc1 | Toxic | 
40.9 | Clc1ccc(-c2nc(-c3ccc(-n4cc(-c5cccnc5)nn4)cc3)oc2-c2ccc(Cl)cc2)cc1 | Toxic | 
> 60 | Fc1ccc(-c2cn(Cc3nc(-c4ccccc4)c(-c4ccccc4)o3)nn2)cc1 | Toxic | 
20.3 | COc1ccc2cc(-c3cn(-c4cccc(-c5nc(-c6ccc(Br)cc6)c(-c6ccc(Br)cc6)o5)c4)nn3)ccc2c1 | Toxic | 
51.5 | Fc1ccc(-c2nc(-c3ccc(-n4cc(-c5cccc(F)c5)nn4)cc3)oc2-c2ccc(F)cc2)cc1 | Toxic | 
5.9 | COc1ccc(-c2nc(-c3cccc(-n4cc(-c5cccc(F)c5)nn4)c3)oc2-c2ccc(OC)cc2)cc1 | Toxic | inhibition at 40 µM [7]: -9.1%; growth inhibition (GI) [8]: -2.6%
> 60 | FC(F)(F)c1ccccc1-c1cn(Cc2nc(-c3ccc(Br)cc3)c(-c3ccc(Br)cc3)o2)nn1 | Toxic | 
32.4 | COc1ccc2cc(-c3cn(-c4ccc(-c5nc(-c6ccc(Cl)cc6)c(-c6ccc(Cl)cc6)o5)cc4)nn3)ccc2c1 | Toxic | 
5 | Fc1cccc(-c2cn(-c3cccc(-c4nc(-c5ccc(Br)cc5)c(-c5ccc(Br)cc5)o4)c3)nn2)c1 | Toxic | inhibition at 5 µM [10]: -5.7%; growth inhibition (GI) [11]: -4.3%
> 60 | Clc1ccc(-c2nc(Cn3cc(-c4cccnc4)nn3)oc2-c2ccc(Cl)cc2)cc1 | Toxic | 
13 | COc1ccc(-c2nc(-c3cccc(-n4cc(-c5ccc6cc(OC)ccc6c5)nn4)c3)oc2-c2ccc(OC)cc2)cc1 | Toxic | inhibition at 20 µM [5]: -1.3%; growth inhibition (GI) [6]: 3%
> 56.3 | Cc1ccccc1-c1cn(Cc2nc(-c3ccccc3)c(-c3ccccc3)o2)nn1 | Toxic | 
27 | COc1ccc(-c2nc(-c3cccc(-n4cc(-c5ccccc5C(F)(F)F)nn4)c3)oc2-c2ccc(OC)cc2)cc1 | Toxic | inhibition at 40 µM [7]: -9.7%; growth inhibition (GI) [8]: -1.6%
52.2 | COc1ccc2cc(-c3cn(-c4ccc(-c5nc(-c6ccc(F)cc6)c(-c6ccc(F)cc6)o5)cc4)nn3)ccc2c1 | Toxic | 
31 | Brc1ccc(-c2nc(-c3cccc(-n4cc(-c5cccnc5)nn4)c3)oc2-c2ccc(Br)cc2)cc1 | Toxic | 
